Data on 37 sequences can be found in the array DNA melting data of Ke et al. (doi:10.1101/2024.01.08.574731).

Data set [1] is described as follows: folding enthalpy; higher = less favourable; fluorescence melt of hairpins on a sequencing array, two-state fit. The note with it: sodium 0.088 M. Put shortly:
(§1)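 Hairpins were imaged by Cy3 fluorescence on a sequenced MiSeq flow cell with annealed Cy3 and quencher oligos, in 50 mM Na-HEPES pH 8.0, 25 mM NaCl, in 2.5 °C steps up to 60 °C. Bootstrapped two-state fits of normalised signals gave melting temperature and folding enthalpy. Four replicates were combined by inverse variance, and fitted temperatures were raised by 9.35 °C to match UV melts.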

Data set [2] is described as follows: melting temperature; fluorescence melt of hairpins on a sequencing array, two-state fit, raised by 9.35 °C to match UV melts. The note with it: sodium 0.088 M. Summed up:
as §1

Turning to GTTCACGAAAGTGTAAAC ((((((....)))..))), the folding enthalpy in data set [1] was -12.3 kcal/mol. Moreover, the Tm in data set [2] is 28.2 °C.

On to GTTCACGAAAGTGTTAAC ((((((....)))..))), for which the folding enthalpy in data set [1] is -12.2 kcal/mol. Besides, the Tm in data set [2] came out at 28 °C.

Regarding GTTCAGAAATGAAC (((((....))))), the folding enthalpy in data set [1] is -21.2 kcal/mol. In data set [2], the Tm came to 41.8 °C.

Turning to GTTCAGCGAAAGCTAAAC (((.(((....))).))), the folding enthalpy in data set [1] is -21.6 kcal/mol. For the same sequence, in data set [2], the Tm is 37.8 °C.

On to GTTCAGCGAAAGCTCAAC (((.(((....))).))), for which the folding enthalpy in data set [1] is -15.4 kcal/mol. Also, in data set [2], the Tm is 33.2 °C.

With GTTCAGGGAAACCTGGAC ((.((((....)))).)), in data set [1], the folding enthalpy is -29.6 kcal/mol. Moreover, the Tm in data set [2] is 48.9 °C.

In the case of GTTCATCGAAAGATAAC (((.(((....)))))), the folding enthalpy in data set [1] is -12.4 kcal/mol. Further, in data set [2], the Tm came out at 32.3 °C.

Take GTTCCCACGAAAGTGAAC (((..(((....)))))): the folding enthalpy in data set [1] was -10 kcal/mol. Moreover, the Tm in data set [2] was found to be 25.7 °C.

Regarding GTTCCCCGAAAGGGCAAC (((.(((....))).))), the folding enthalpy in data set [1] is -14.5 kcal/mol. For the same sequence, the Tm in data set [2] was determined as 35.2 °C.

In the case of GTTCCCGAAAGGGCAAAC ((((((....)))..))), the folding enthalpy in data set [1] is -9.62 kcal/mol. Moreover, the Tm in data set [2] was found to be 28.9 °C.

Consider GTTCCCGAAAGGGTAAAC ((((((....)))..))), for which the folding enthalpy in data set [1] was -11.5 kcal/mol. The Tm in data set [2] was 28.8 °C.

In the case of GTTCCCGAAAGGGTAAC ((((((....))).))), the folding enthalpy in data set [1] is -17.6 kcal/mol. For the same sequence, in data set [2], the Tm is 40.9 °C.

In the case of GTTCCGCGAAAGCGAAC (((.(((....)))))), the folding enthalpy in data set [1] is -14.7 kcal/mol. Further, the Tm in data set [2] amounted to 50.8 °C.

As for GTTCCTCGAAAGAGTAAC (((.(((....))).))), the folding enthalpy in data set [1] was -27.6 kcal/mol. Also, the Tm in data set [2] was determined as 34.1 °C.

In the case of GTTCCTGGAAACAGGAAC (((((((....))))))), the folding enthalpy in data set [1] is -40.9 kcal/mol. Also, the Tm in data set [2] is 63.5 °C.

Regarding GTTCGACGAAAGTCCAAC (((.(((....))).))), the folding enthalpy in data set [1] is -19.8 kcal/mol. Further, the Tm in data set [2] worked out at 34.5 °C.

Take GTTCGCACGAAAGTGAAC (((..(((....)))))): the folding enthalpy in data set [1] is -16.3 kcal/mol. The Tm in data set [2] turned out to be 39 °C.

For GTTCGCCGAAAGGCAAAC (((.(((....))).))), in data set [1], the folding enthalpy is -18.1 kcal/mol. Moreover, the Tm in data set [2] was 46.9 °C.

For the sequence GTTCGCGAAAGCGAAAAC ((((((....)))..))), in data set [1], the folding enthalpy is -9.22 kcal/mol. For the same sequence, the Tm in data set [2] was 47.4 °C.

As to GTTCGCGAAAGCGATAAC ((((((....)))..))), the folding enthalpy in data set [1] is -8.04 kcal/mol. The Tm in data set [2] came out at 32.7 °C.

For GTTCGCGAAAGCGCGAAC ((((((....)))..))), the folding enthalpy in data set [1] is -27.4 kcal/mol. Further, the Tm in data set [2] turned out to be 65 °C.

GTTCGCGAAAGCGGGAAC ((((((....)))..))): the folding enthalpy in data set [1] was -11.8 kcal/mol. For the same sequence, the Tm in data set [2] amounted to 40.7 °C.

As to GTTCGCGGAAACGTGAAC ((((.((....)).)))), in data set [1], the folding enthalpy is -37.7 kcal/mol. In addition, the Tm in data set [2] is 56.8 °C.

As for GTTCGCGGAAACGTGGAC ((.(.((....)).).)), the folding enthalpy in data set [1] was -26.9 kcal/mol. In addition, the Tm in data set [2] came out at 44.8 °C.

As for GTTCGGGGAAACCCGGAC ((.((((....)))).)), in data set [1], the folding enthalpy was -42.2 kcal/mol. The Tm in data set [2] was found to be 54.9 °C.

Regarding GTTCGTGGAAACACAAAC (((.(((....))).))), the folding enthalpy in data set [1] is -22.1 kcal/mol. In addition, the Tm in data set [2] is 34 °C.

In the case of GTTCTAGAAATAGAAC ((((((....)))))), in data set [1], the folding enthalpy is -28.4 kcal/mol. The Tm in data set [2] turned out to be 41.1 °C.

Take GTTCTAGGAAACCAGAAC (((((.(....).))))): the folding enthalpy in data set [1] was -26.6 kcal/mol. In addition, in data set [2], the Tm is 35.6 °C.

Regarding GTTCTCGAAAGAGAAAAC ((((((....)))..))), in data set [1], the folding enthalpy was -14 kcal/mol. In addition, the Tm in data set [2] turned out to be 32.6 °C.

GTTCTCGAAAGAGACAAC ((((((....)))..))): the folding enthalpy in data set [1] is -11.6 kcal/mol. Also, in data set [2], the Tm is 30.6 °C.

On to GTTCTCGAAAGAGTAAAC ((((((....)))..))), for which, in data set [1], the folding enthalpy was -12.5 kcal/mol. For the same sequence, in data set [2], the Tm was 27.9 °C.

With GTTCTCGGAAACGAGGAC ((.((((....)))).)), in data set [1], the folding enthalpy is -28.7 kcal/mol. Also, in data set [2], the Tm amounted to 52 °C.

As to GTTCTGACGAAAGTCAAC (((..(((....)))))), in data set [1], the folding enthalpy is -8.85 kcal/mol. In addition, in data set [2], the Tm was found to be 25.2 °C.

Take GTTCTGCGAAAGCAAAC (((.(((....)))))): the folding enthalpy in data set [1] was -13.5 kcal/mol. In data set [2], the Tm came to 36.9 °C.

Take GTTCTGGAAACAGAAC ((((((....)))))): the folding enthalpy in data set [1] is -37.2 kcal/mol. In data set [2], the Tm is 53.4 °C.

In the case of GTTCTGGGAAACTAGGAC ((.((.(....).)).)), the folding enthalpy in data set [1] is -9.14 kcal/mol. Also, the Tm in data set [2] was 28.8 °C.

As to GTTCTGTCGAAAGACAAC (((..(((....)))))), in data set [1], the folding enthalpy is -9.57 kcal/mol. The Tm in data set [2] came out at 23.8 °C.
